Measured values: ChEMBL document CHEMBL5038583, “Highly Potent and Selective Butyrylcholinesterase Inhibitors for Cognitive Improvement and Neuroprotection” (J Med Chem, 2021)
The source made the active and inactive calls. The calls are words filed in the database; no cut-off is given here.

Key:
[1] = system: SH-SY5Y; experiment: Cytotoxicity against human SH-SY5Y cells assessed as reduction in cell viability incubated for 24 hrs by MTT assay; type: functional, cell-based
Method in brief: (§1)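 Cells seeded at 1 × 10⁴/well in DMEM with 10% FBS and left overnight, then given compound (DMSO stock diluted in DMEM) for 24 h at 37 °C. MTT added for 4 h, formazan dissolved in DMSO, absorbance read at 492 nm. Viability taken as OD treated/OD DMEM × 100%; IC50 from three independent experiments, mean SD.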

[2] = system: PC-12; experiment: Cytotoxicity against rat PC-12 cells assessed as reduction in cell viability incubated for 24 hrs by MTT assay; type: functional, cell-based; conditions: PC-12, 24 h; method in brief: as §1
[3] = system: BV-2; experiment: Cytotoxicity against mouse BV-2 cells assessed as survival rate at 100 uM incubated for 24 hrs by MTT assay; type: functional; method in brief: as §1
[4] = system: HepG2; experiment: Cytotoxicity against human HepG2 cells assessed as reduction in cell viability incubated for 24 hrs by MTT assay; type: functional, cell-based; conditions: HepG2, 24 h; method in brief: as §1
[5] = system: L02; experiment: Cytotoxicity against human L02 cells assessed as survival rate at 100 uM incubated for 24 hrs by MTT assay; type: functional; method in brief: as §1
[6] = system: SH-SY5Y; experiment: Neuroprotective activity against glutamate-induced cytotoxicity in human SH-SY5Y cells at 10 uM pretreated for 2 hrs followed by glutamate stimulation and measured after 24 hrs by MTT assay; type: functional, cell-based; conditions: time 26.0 hrs
Method in brief: (§2)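 SH-SY5Y cells seeded at 5000 per well and grown 24 h. Pretreated 2 h with compound (2.5 or 10 μM, diluted in DMEM from 10⁻¹ M DMSO stock), then H₂O₂ 200 μM, glutamate 20 mM or aggregated Aβ1-42 15 μM for 24 h. MTT added for 4 h, formazan dissolved in DMSO, absorbance read at 492 nm. Viability relative to untreated control; mean ± SEM, n = 3.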

[7] = Hepatotoxicity in ICR mouse assessed as change in aspartate aminotransferase activity at 1 g/kg, ig administered daily for 14 days measured upto 36 hrs post-administration; type: toxicity; conditions: in vivo, po, 1000 mg/kg, 336 h, time 14 day
Method in brief: (§3)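 Heparinized serum from ICR mice taken at 8, 22 and 36 h after oral compound or saline control; AST and ALT activities measured.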

[8] = system: SH-SY5Y; experiment: Neuroprotective activity against H2O2-induced cytotoxicity in human SH-SY5Y cells pretreated for 2 hrs followed by H2O2 stimulation and measured after 24 hrs by MTT assay; type: functional, cell-based; conditions: dose 2.5-10 µM, time 26.0 hrs; method in brief: as §2
[9] = target: Cholinesterase (Equus caballus, UniProt P81908); experiment: Inhibition of equine serum BChE using butyrylthiocholine iodide as substrate preincubated for 5 mins followed by substrate addition and measured after 2 mins by DTNB-reagent based Ellman's method
Chain of Cholinesterase (Equus caballus, UniProt P81908) (P81908 whole entry): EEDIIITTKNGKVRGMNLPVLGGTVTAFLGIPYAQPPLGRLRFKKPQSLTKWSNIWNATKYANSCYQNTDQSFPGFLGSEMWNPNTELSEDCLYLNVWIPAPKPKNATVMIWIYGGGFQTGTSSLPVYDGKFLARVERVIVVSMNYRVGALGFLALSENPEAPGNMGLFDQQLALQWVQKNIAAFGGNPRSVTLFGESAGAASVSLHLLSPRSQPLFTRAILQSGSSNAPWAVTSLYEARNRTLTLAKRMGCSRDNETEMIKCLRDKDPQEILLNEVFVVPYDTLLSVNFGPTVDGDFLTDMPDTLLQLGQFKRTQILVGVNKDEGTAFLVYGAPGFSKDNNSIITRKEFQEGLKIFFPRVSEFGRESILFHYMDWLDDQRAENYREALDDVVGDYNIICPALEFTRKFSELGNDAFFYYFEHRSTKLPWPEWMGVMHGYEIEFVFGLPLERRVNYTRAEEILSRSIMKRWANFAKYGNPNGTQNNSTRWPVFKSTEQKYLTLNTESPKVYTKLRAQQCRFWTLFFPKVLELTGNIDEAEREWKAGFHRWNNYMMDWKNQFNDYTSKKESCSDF

[10] = target: Cholinesterase (Homo sapiens, UniProt P06276); experiment: Inhibition of human serum BChE using butyrylthiocholine iodide as substrate preincubated for 20 mins followed by substrate addition and measured after 2 mins by DTNB-reagent based Ellman's method
Chain of Cholinesterase (Homo sapiens, UniProt P06276) (P06276 whole entry): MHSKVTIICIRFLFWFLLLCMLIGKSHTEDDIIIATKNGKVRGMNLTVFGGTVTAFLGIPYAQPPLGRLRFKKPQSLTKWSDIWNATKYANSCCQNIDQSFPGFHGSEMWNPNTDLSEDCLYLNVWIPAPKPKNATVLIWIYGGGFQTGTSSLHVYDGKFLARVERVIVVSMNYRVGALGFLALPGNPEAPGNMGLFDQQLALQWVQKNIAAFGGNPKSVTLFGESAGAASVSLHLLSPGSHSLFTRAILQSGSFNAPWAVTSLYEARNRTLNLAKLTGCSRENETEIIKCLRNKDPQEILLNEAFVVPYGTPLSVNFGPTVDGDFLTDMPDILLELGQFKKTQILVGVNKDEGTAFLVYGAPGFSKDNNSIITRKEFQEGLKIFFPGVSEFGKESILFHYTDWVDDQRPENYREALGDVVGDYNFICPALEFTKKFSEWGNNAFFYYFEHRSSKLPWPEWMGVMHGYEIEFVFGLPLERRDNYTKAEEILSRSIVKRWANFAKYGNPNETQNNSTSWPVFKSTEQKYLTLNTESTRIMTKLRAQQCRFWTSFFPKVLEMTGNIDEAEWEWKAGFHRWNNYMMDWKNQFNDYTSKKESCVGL
Method in brief: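 hBChE at 0.015 units/mL with DTNB in phosphate buffer pH 8.0, preincubated 20 min at room temperature with at least six concentrations (10⁻⁴−10⁻⁹). Butyrylthiocholine iodide (0.075 M solution) added; A412 read after 2 min at 25 °C. IC50 from % activity vs log concentration; triplicates in at least three runs.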

[11] = system: SH-SY5Y; experiment: Cytotoxicity against human SH-SY5Y cells assessed as survival rate at 100 uM incubated for 24 hrs by MTT assay; type: functional; method in brief: as §1
[12] = system: PC-12; experiment: Cytotoxicity against rat PC-12 cells assessed as survival rate at 10 uM incubated for 24 hrs by MTT assay; type: functional; method in brief: as §1
[13] = system: HepG2; experiment: Cytotoxicity against human HepG2 cells assessed as survival rate at 100 uM incubated for 24 hrs by MTT assay; type: functional; method in brief: as §1
[14] = Acute toxicity in ICR mouse assessed as animal death at […]; conditions: in vivo, po, 1000 mg/kg, 336 h
[15] = Acute toxicity in ICR mouse assessed as abnormal behaviour at 1 g/kg, ig administered […]; conditions: in vivo, po, 1000 mg/kg
Method in brief: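 Single dose of 1 g/kg given intragastrically on day 1 to overnight-fasted mice (15−18 g), suspended in 5% DMSO, 40% PEG 400, 55% saline. Male and female groups (n = 9), with vehicle controls. Death, daily behaviour and body mass followed over the next 2 weeks.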

[16] = Hepatotoxicity in ICR mouse assessed as change in alanine aminotransferase activity at 1 g/kg, ig administered daily for 14 days measured upto 36 hrs post-administration; type: toxicity; conditions: in vivo, po, 1000 mg/kg, 336 h, time 14 day; method in brief: as §3
[17] = Hepatotoxicity in ICR mouse assessed as morphological changes in liver at 1 g/kg, ig administered daily for 14 days analysed after 22 hrs post-administration by hematoxylin and eosin staining based analysis; type: toxicity, tissue-based; conditions: in vivo, po, 1000 mg/kg, 336 h, time 14 day
Method in brief: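 Liver from male mice taken 22 h after compound or vehicle; hematoxylin−eosin staining, viewed at ×100.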

[18] = Effective permeability of the compound in pH 7.4 PBS/EtOH (70:30) at 100 ug/ml incubated for 18 hrs by PAMPA-BBB assay; type: ADME; conditions: dose 100 µg/ml, read-out: Peff
Method in brief: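 PAMPA-BBB with porcine brain lipid in dodecane (20 mg/mL) on PVDF filter. Donor holds compound at 100 μg/mL final (from 5 mg/mL DMSO stock) in PBS pH 7.4/EtOH 70:30; acceptor holds the same buffer. Incubated 18 h at 25 °C; donor and acceptor concentrations by UV at five wavelengths. Four wells, at least three runs, nine permeability standards; mean ± SD.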

[19] = system: SH-SY5Y; experiment: Neuroprotective activity against amyloid beta (1 to 42)-induced cytotoxicity in human SH-SY5Y cells at 2.5 uM pretreated for 2 hrs followed by amyloid beta (1 to 42) stimulation and measured after 24 hrs by MTT assay; type: functional, cell-based; conditions: time 26.0 hrs; method in brief: as §2
[20] = system: SH-SY5Y; experiment: Neuroprotective activity against amyloid beta (1 to 42)-induced cytotoxicity in human SH-SY5Y cells at 10 uM pretreated for 2 hrs followed by amyloid beta (1 to 42) stimulation and measured after 24 hrs by MTT assay; type: functional, cell-based; conditions: time 26.0 hrs; method in brief: as §2
[21] = system: BV-2; experiment: Anti-inflammatory activity against mouse BV-2 cells assessed as blocked of LPS-induced increased ROS production by measuring green fluorescence preincubated for 1 hr by DCFH-DA staining based fluorescence microscopy; type: functional, cell-based
Method in brief: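 BV2 cells seeded at 1 × 10⁴ per well and grown 24 h at 37 °C. Compounds at various concentrations for 1 h, then LPS 2.5 μg/mL for 24 h. Washed in PBS, loaded with DCFH-DA 5 μM (final) for 30 min, washed three times. Intracellular ROS taken as green fluorescence intensity by inverted fluorescence microscopy, exposure fixed at 10.2 ms.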

[22] = system: Mus musculus; experiment: Antialzheimer activity in ICR mouse assessed as reduction in scopolamine-induced cognitive impairment at 30 mg/kg, ig administered for 10 consecutive days by Morris water maze test; type: functional, organism-based; conditions: time 10.0 day
Method in brief: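 Male ICR mice (8−10 weeks, 18−20 g), n = 8 per group. Compound at 15 or 30 mg/kg intragastric in DMSO/saline (10:90), given 30 min before scopolamine 3 mg/kg i.p., for 10 consecutive days; tacrine 15 mg/kg as reference. Morris water maze: 5 days of training, probe trial on day 6 with platform removed. Escape latency and trajectory recorded; mean ± SD.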

[23] = system: Mus musculus; experiment: Anti-alzheimer activity in amyloid beta(1 to 42)-induced ICR mouse model of cognitive impairment assessed as reduction in escape latency time at 15 mg/kg, ig administered at days 2 to 14 by Morris water maze test; type: functional
Method in brief: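 Mouse model by icv oligomerized Aβ1-42 (10 μg/mouse, aggregated 24 h at 37 °C in saline) on day 1; 15 mg/kg ig on days 2−14, n = 8. Morris water maze training on days 9−13, probe trial day 14, escape latency and track recorded. Mean SD.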

[24] = system: Mus musculus; experiment: Anti-alzheimer activity in amyloid beta(1 to 42)-induced ICR mouse model of cognitive impairment assessed as simplification of trajectories at 15 mg/kg, ig administered at days 2 to 14 by Morris water maze test; type: functional, organism-based
Method in brief: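 ICR mice, n = 8 per group. Aggregated Aβ1-42 (5 mM DMSO stock incubated 24 h at 37 °C in saline at 2 mg/mL) given 10 μg per mouse icv on day 1; saline icv for sham. Compound 15 mg/kg intragastric on days 2−14; donepezil reference. Morris water maze training days 9−13, probe trial day 14; tracks recorded; mean ± SD.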

[25] = system: Mus musculus; experiment: Anti-alzheimer activity in amyloid beta(1 to 42)-induced ICR mouse model of cognitive impairment assessed as enhanced alternation performance by measuring total number of arm entries at 15 mg/kg, ig administered at days 2 to 14 and measured on day 15 by Y-maze test; type: functional
Method in brief: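 Oligomerized Aβ1-42 (10 μg per mouse, icv) given on day 1; saline icv for sham. Dosing 15 mg/kg ig on days 2−14 (donepezil as positive control), n = 8. Spontaneous alternation read on day 15 in a three-arm grey PVC Y maze, arms at 120°. Mean SD.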

[26] = Toxicity in ICR mouse assessed as increase in body weight administered for 14 days and measured daily; conditions: in vivo, 15 mg/kg, 336 h
[27] = Metabolic stability in human liver microsomes assessed as half life at 1 uM measured upto 45 mins in presence of NADPH by LC/MS/MS analysis; type: ADME, Microsome
Method in brief: (§4)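 Human liver microsomes 0.5 mg/mL, compound 1 μM final, NADPH 2 mM, at 37 °C. Reactions stopped at 0, 5, 15, 30 and 45 min with acetonitrile containing imipramine internal standard. LC/MS/MS quantitation relative to 0 min; initial rates used for t1/2 and intrinsic clearance; ketanserin as assay control. Mean of two independent experiments.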

[28] = Metabolic stability in human liver microsomes assessed as intrinsic clearance at 1 uM measured upto 45 mins in presence of NADPH by LC/MS/MS analysis; type: ADME, Microsome; conditions: read-out: CLH; method in brief: as §4
[29] = system: SH-SY5Y; experiment: Cytotoxicity against human SH-SY5Y cells assessed as survival rate at 2.5 uM incubated for 24 hrs by MTT assay; type: functional; method in brief: as §1
[30] = system: PC-12; experiment: Cytotoxicity against rat PC-12 cells assessed as survival rate at 2.5 uM incubated for 24 hrs by MTT assay; type: functional; method in brief: as §1

What does the source list for `Cc1ccc2cc(NC(=O)Cn3c(-c4nonc4N)nc4ccccc43)ccc2n1`?
IC50 [1]: 35.1 µM; IC50 [2]: 91.5 µM; Activity [3]: 59.79%; IC50 [4]: 17.3 µM; Activity [5]: 61.49%

What does the source list for `Nc1nonc1-c1nc2ccccc2n1CC(=O)Nc1cccc([N+](=O)[O-])c1`?
Activity [6]: Active; Activity [7]: Non-Toxic; Activity [8]: Dose-Dependent Effect; IC50 [9]: 31 nM; IC50 [10]: 25 nM; Activity [11]: 82.67%; Activity [12]: 58.34%; Activity [3]: 94.23%; Activity [13]: 75.46%; Activity [5]: 87.01%; Activity [14]: Non-Toxic; Activity [15]: Non-Toxic; Activity [16]: Non-Toxic; Activity [17]: Non-Toxic; Papp at 18 h, 100 ug/ml [18]: 12.4 ×10⁻⁶ cm/s; Activity [19]: Active; Activity [20]: Active; Activity [21]: Active; Activity [22]: Active; Activity [23]: Active; Activity [24]: Active; Activity [25]: 68.67%; Activity [26]: Toxic; half-life at 1 µM [27]: 47.5 min; CLint scaled at 1 µM [28]: 36.6 mL/min/kg

Which results are given for `Nc1nonc1-c1nc2ccccc2n1CC(=O)Nc1cccc2ccccc12`?
IC50 [9]: 44 nM; IC50 [10]: 22 nM; Activity [29]: 40.84%; Activity [30]: 44.44%; Activity [3]: 82.9%; IC50 [4]: 5.05 µM; Activity [5]: 73.52%
